Reference: article PMC12676294 (ACS Omega, 2025)

Test: Potentiometric titration: protonation constants of the ligands
Type: physicochemical
Settings: T = 25.0 °C; I = 0.1 M KNO3
Summary of the method: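 Ligand (about 1 mM, 16 mL) with 5–9 mM HClO4 titrated with carbonate-free NaOH (about 0.1 M) under argon with stirring, at 25.0 ± 0.1 °C in 0.1 M KNO3. Glass electrode calibrated as an H+ concentration probe by Gran's method; pKw fixed at 13.78. Points accepted at drift <0.5 mV/min, pH 2–12, 55–130 points per dataset. Stepwise constants were refined from the titration curves.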

Stepwise protonation constant Log K, HL: 5.1 (1)
Structure (SMILES): NC(=O)CN1CCNC(=O)c2cccc(n2)C(=O)NCCN(CC(N)=O)CC1 [Py2am, 2-[9-(Carbamoylmethyl)-2,13-dioxo-3,6,9,12,18-pentaazabicyclo[12.3.1]octadeca-1(17),14(18),15-trien-6-yl]acetamide]
